A word on the IC50: it is the point on the concentration scale where inhibition reaches its midpoint.

Where a SMILES comes first, the peptide text is derived from it. [ ]: non-standard residue; d: D form. The star is where a group is joined. Hyp = O=C(O)[C@@H]1C[C@@H](O)CN1; Boc = CC(C)(C)OC(=O)*; NHOH = ON*

The target of this assay is Neuraminidase (Influenza A virus, UniProt B4URF0). The experiment in a line: Inhibition of Influenza A virus type A H3N2 neuraminidase. A digest of the protocol:
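NA was taken from influenza A virus strains Yuefang 72-243 A and Jifang 90-15 A and prepared by the Laver method. The enzyme in 33 mmol/L MES (pH 3.5) was mixed with 4 mmol/L CaCl₂ and 20 µmol/L MUNANA (added solutions) and incubated for 10 min at 37 °C. The reaction was stopped with 14 mmol/L NaOH in 83% ethanol. Fluorescence was read at 360/450 nm with substrate blanks subtracted. IC50 came from percent inhibition versus concentration, with each point run in duplicate.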

Chain of Neuraminidase (B4URF0 whole entry): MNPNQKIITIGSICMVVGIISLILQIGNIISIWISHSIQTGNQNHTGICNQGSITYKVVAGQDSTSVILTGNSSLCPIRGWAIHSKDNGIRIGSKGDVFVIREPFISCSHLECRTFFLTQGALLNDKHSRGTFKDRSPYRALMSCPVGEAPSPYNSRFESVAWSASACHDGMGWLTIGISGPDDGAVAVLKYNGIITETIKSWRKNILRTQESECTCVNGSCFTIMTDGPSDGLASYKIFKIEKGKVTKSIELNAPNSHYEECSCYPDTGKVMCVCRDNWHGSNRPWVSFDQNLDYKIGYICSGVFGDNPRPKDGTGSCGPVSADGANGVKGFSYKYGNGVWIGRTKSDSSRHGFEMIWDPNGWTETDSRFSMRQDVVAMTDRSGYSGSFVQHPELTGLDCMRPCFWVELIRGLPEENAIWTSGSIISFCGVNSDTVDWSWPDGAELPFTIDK

Regarding `C[C@H](NC(=O)OC(C)(C)C)C(=O)N1C[C@@H](N)C[C@H]1C(=O)O`, the IC50 is, setting by setting: (read-out: IC50) 15.8 µM; (read-out: Log IC50 (converted)) 53.7 µM.
Turning to `C[C@H](NC(=O)OC(C)(C)C)C(=O)N1C[C@@H](N)C[C@H]1C(=O)NO`, the IC50 was 12.6 µM (read-out: IC50) and 40.7 µM (read-out: Log IC50 (converted)).
For `CC[C@H](C)[C@H](NC(=O)OC(C)(C)C)C(=O)N1C[C@@H](N)C[C@H]1C(=O)O` the same measures were 2.71 µM and 7.94 µM.
For `CSCC[C@H](NC(=O)OC(C)(C)C)C(=O)N1C[C@@H](N)C[C@H]1C(=O)O`, the IC50 is, setting by setting: (read-out: IC50) 1.56 µM; (read-out: Log IC50 (converted)) 4.37 µM.
In the case of `CC(C)C[C@H](NC(=O)OC(C)(C)C)C(=O)N1C[C@@H](N)C[C@H]1C(=O)NO`, the IC50 is 6.13 µM (read-out: IC50) and 17.4 µM (read-out: Log IC50 (converted)).
Turning to `O=C(NO)[C@@H]1C[C@@H](O)CN1C(=O)Cc1ccccc1Nc1c(Cl)cccc1Cl`, the IC50 runs as follows: (read-out: IC50) 8.54 µM; (read-out: Log IC50 (converted)) 20 µM.
`CC(C)[C@H](NC(=O)OC(C)(C)C)C(=O)N1C[C@@H](N)C[C@H]1C(=O)O`: the IC50 is 4.29 µM (read-out: IC50) and 13.2 µM (read-out: Log IC50 (converted)).
Regarding `COC(=O)[C@@H]1C[C@@H](N)CN1C(=O)[C@@H](N)CC(C)C`, the IC50 by setting is: (read-out: IC50) 48 µM; (read-out: Log IC50 (converted)) 191 µM.
For the molecule `CC(C)(C)OC(=O)N[C@@H](Cc1ccccc1)C(=O)N1C[C@@H](N)C[C@H]1C(=O)O`, the IC50 (read-out: IC50) is 2.4 µM and the IC50 (read-out: Log IC50 (converted)) is 6.46 µM.
Turning to `CC[C@H](C)[C@H](NC(=O)OC(C)(C)C)C(=O)N1C[C@@H](N)C[C@H]1C(=O)NO`, the concentration for half-maximal inhibition (IC50) was 2.1 µM (read-out: IC50) and 5.89 µM (read-out: Log IC50 (converted)).
On the same counts, the results for `O=C(O)[C@@H]1C[C@@H](O)CN1C(=O)Cc1ccccc1Nc1c(Cl)cccc1Cl` are 19.8 µM and 49 µM.
Take `CC(C)(C)OC(=O)N[C@@H](Cc1ccccc1)C(=O)N1C[C@@H](N)C[C@H]1C(=O)NO`: the IC50 reads like this: (read-out: IC50) 4.17 µM; (read-out: Log IC50 (converted)) 10.7 µM.
Take `N[C@H]1C[C@@H](C(=O)O)N(C(=O)Cc2ccccc2Nc2c(Cl)cccc2Cl)C1`: the half-maximal inhibitory concentration (IC50) was 16.2 µM (read-out: IC50) and 39.8 µM (read-out: Log IC50 (converted)).
With `CC(=O)N1C[C@H](O)C[C@@H]1C(=O)O`, the IC50 is, setting by setting: (read-out: IC50) 48.7 µM; (read-out: Log IC50 (converted)) 282 µM.
For `COC(=O)[C@@H]1C[C@H](N)CN1C(=O)[C@H](C)NC(=O)OC(C)(C)C`, the IC50 by setting is: (read-out: IC50) 83.7 µM; (read-out: Log IC50 (converted)) 269 µM.
Regarding `N[C@H]1C[C@@H](C(=O)NO)N(C(=O)Cc2ccccc2Nc2c(Cl)cccc2Cl)C1`, the IC50 (read-out: IC50) was 3.57 µM and the IC50 (read-out: Log IC50 (converted)) was 8.51 µM.
In the case of `COC(=O)[C@@H]1C[C@@H](O)CN1C(=O)[C@H](C)NC(=O)OC(C)(C)C` (Boc-Ala-[Hyp]-OMe), the IC50 by setting is: (read-out: IC50) 90.8 µM; (read-out: Log IC50 (converted)) 288 µM.
As to `CC[C@H](C)[C@H](NC(=O)OC(C)(C)C)C(=O)N1C[C@H](O)C[C@H]1C(=O)NO` (Boc-Ile-[Hyp]-{NHOH}), the IC50 was 2.15 µM (read-out: IC50) and 6.03 µM (read-out: Log IC50 (converted)).
Consider `CC(C)C[C@H](NC(=O)OC(C)(C)C)C(=O)N1C[C@H](O)C[C@H]1C(=O)O` (Boc-Leu-[Hyp]-OH), for which the IC50 is 11.5 µM (read-out: IC50) and 33.9 µM (read-out: Log IC50 (converted)).
Consider `CC(C)C[C@H](NC(=O)OC(C)(C)C)C(=O)N1C[C@H](O)C[C@H]1C(=O)NO` (Boc-Leu-[Hyp]-{NHOH}), for which the IC50 is, setting by setting: (read-out: IC50) 3.87 µM; (read-out: Log IC50 (converted)) 11 µM.
As to `CC(C)(C)OC(=O)N[C@@H](Cc1ccccc1)C(=O)N1C[C@H](O)C[C@H]1C(=O)O` (Boc-Phe-[Hyp]-OH), the IC50 was 2.85 µM (read-out: IC50) and 7.59 µM (read-out: Log IC50 (converted)).
Take `CC(C)(C)OC(=O)N[C@@H](Cc1ccccc1)C(=O)N1C[C@H](O)C[C@H]1C(=O)NO` (Boc-Phe-[Hyp]-{NHOH}): the IC50 runs as follows: (read-out: IC50) 4.27 µM; (read-out: Log IC50 (converted)) 11 µM.
For `CC(C)[C@H](NC(=O)OC(C)(C)C)C(=O)N1C[C@H](O)C[C@H]1C(=O)O` (Boc-Val-[Hyp]-OH) the same measures were 4.63 µM and 14.1 µM.
On to `CC(C)[C@H](NC(=O)OC(C)(C)C)C(=O)N1C[C@H](O)C[C@H]1C(=O)NO` (Boc-Val-[Hyp]-{NHOH}), for which the IC50 was 6.09 µM (read-out: IC50) and 17.8 µM (read-out: Log IC50 (converted)).

The values above are taken from ChEMBL document CHEMBL1147173, “Design, synthesis, inhibitory activity, and SAR studies of pyrrolidine derivatives as neuraminidase inhibitors” (Bioorg Med Chem, 2007).
